The list is not random: actives were taken first. Their share in the collection is about 2.6%.
RAD52 inh: RAD52 (human) annealing inhibition; P43351; recombinant RAD52 DNA annealing, FRET fluorescence; inhibition, % at 18.7 µM; actives 0.46% (n = 360,000); AID 651710;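 active means every replicate showing at least 50% inhibition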
rRNA inh HTS: inhibitors of bacterial rRNA selective over humanized ribosomes. E. coli WT GFP vs humanized-ribosome RFP mutants, fluorescence, 24 h; active compounds read low; DMSO median 0, no signal -100. GFP signal change (wild-type ribosome), % (test concentration not listed). actives 1.6% (n = 350,000). AID 720706;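 active means significant combined selectivity score with lowered wild-type GFP, culture density cut under 30%, mutant RFP and density less affected; inactive means any of these conditions unmet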
E-selectin induc: E-selectin induction on HUVECs; P16581; HUVEC E-selectin immunofluorescence imaging; normalized: neutral wells 0, TNF-alpha wells 100; activation, % at 7.58 µM; actives 0.37% (n = 260,000); AID 686992;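 active means mean E-selectin-positive cell signal at least 10% of the positive control, reached in at least 60% of replicates, without over 20% cell loss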
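Test system: HUVEC; input: 3,000 HUVEC/well; measured by: immunofluorescence imaging; read-out: % PE-positive cells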
INS-1E GSIS act: primary screen for activators of insulin secretion dependent on glucose, INS-1E cells, GLuc reporter luminescence. INS-1E GLuc reporter insulin secretion, 2-3 h. activation, % at 16.6 µM. actives 0.61% (n = 370,000);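 active means lowest replicate activation of at least 40%, so every replicate reaches that level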
MLL AF4-AF9 inh: MLL-AF4/AF9 protein interaction inhibition; AlphaScreen, biotin-AF4 peptide binding to FLAG-AF9; inhibition, % at 10 µM; actives 0.47% (n = 350,000); AID 651704; P42568;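 active means every replicate reaching a set inhibition limit, whatever the replicate mean, cut at about 25% in these data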
Target sequence (P42568 whole entry, looked up): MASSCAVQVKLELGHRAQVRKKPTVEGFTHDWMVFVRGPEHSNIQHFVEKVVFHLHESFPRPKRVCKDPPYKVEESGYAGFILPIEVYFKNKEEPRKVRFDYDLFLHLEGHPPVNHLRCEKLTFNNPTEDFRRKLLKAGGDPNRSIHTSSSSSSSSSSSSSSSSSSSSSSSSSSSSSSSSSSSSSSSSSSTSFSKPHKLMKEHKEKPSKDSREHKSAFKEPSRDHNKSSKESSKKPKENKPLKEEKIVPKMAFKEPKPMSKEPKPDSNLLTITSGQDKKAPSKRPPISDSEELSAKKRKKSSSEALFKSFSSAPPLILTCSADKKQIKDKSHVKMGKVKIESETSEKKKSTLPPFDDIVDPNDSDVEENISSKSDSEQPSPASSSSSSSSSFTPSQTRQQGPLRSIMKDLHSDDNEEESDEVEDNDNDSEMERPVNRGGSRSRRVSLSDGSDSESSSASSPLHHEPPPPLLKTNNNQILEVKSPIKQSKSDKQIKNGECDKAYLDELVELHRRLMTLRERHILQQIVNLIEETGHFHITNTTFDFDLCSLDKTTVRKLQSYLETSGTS
RAD54 branch: inhibitors of human RAD54 branch migration; RAD54 Holliday junction branch migration, FAM/BHQ fluorescence; Q92698; actives 0.14% (n = 360,000); AID 602329; inhibition, % at 10.4 µM;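 active means mean normalized replicate activity at least 40 and at least half of replicates scoring 40 or more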;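 further: inhibitors cause a drop in the FAM fluorescence signal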
Of the large screens only hits and unclear results are named; the others gave an inactive call.

O=C(NC1CCCC1)N1CCCCN2[C@@H](CO)[C@H](c3ccc(/C=C/c4ccccc4)cc3)[C@@H]2C1	none
C[C@@H]1CN([C@H](C)CO)C(=O)c2cccc(NS(C)(=O)=O)c2O[C@H]1CN(C)C(=O)Nc1cccc2ccccc12	none
CCSc1nnc(NC(=O)c2csc3c2CCC(C)C3)s1 (stereo unspecified)	none (no result: RAD52 inh, rRNA inh HTS, E-selectin induc, INS-1E GSIS act, MLL AF4-AF9 inh)
CCc1ccc(C(C(=O)NC2CCCCC2)N(C(=O)c2csnn2)C2CC2)cc1 (stereo unspecified)	E-selectin induc 39.1
COC(=O)c1cc2c(c3c4ccccc4n(S(=O)(=O)c4ccccc4)c13)C(=O)N(Cc1ccco1)C2	none (no result: INS-1E GSIS act, RAD54 branch)
Cc1cc([N+](=O)[O-])nn1CCCC(=O)Nc1sc2c(c1C(N)=O)CCC(C)C2 (stereo unspecified)	MLL AF4-AF9 inh 27.9 (no result: E-selectin induc, RAD54 branch)
[O-][n+]1cccc2ncc3cscc3c21	E-selectin induc 431.3
COCCn1c(SCC(=O)Nc2cc(C)on2)nnc1-c1ccccc1	MLL AF4-AF9 inh 34
COCCNC(=O)c1ccc(-c2cn[nH]c2)c2ccoc12	none
O=C(C1CCCCC1)N1CC(=O)N2[C@@H](CO)[C@@H](c3ccc(Br)cc3)[C@@H]2C1	none (no result: RAD54 branch)
O=C(C[C@H]1C[C@H]2c3cc(NC(=O)c4cccnc4)ccc3O[C@H]2[C@H](CO)O1)NCc1ccccn1	none
N#Cc1c(-c2ccncc2)c2c([nH]c1=O)-c1ccccc1OC2	none (no result: rRNA inh HTS, E-selectin induc, INS-1E GSIS act, RAD54 branch)
C[C@H]1CN([C@@H](C)CO)C(=O)c2cc(NC(=O)CCC(F)(F)F)ccc2O[C@@H]1CN(C)S(C)(=O)=O	none
CCn1nc(C)c(NC(=O)c2cnn3c(C(F)F)cc(-c4ccccc4)nc23)c1C	INS-1E GSIS act 54.9 (no result: E-selectin induc, RAD54 branch)
CNC(=O)C[C@@H]1CC[C@@H]2[C@@H](COc3ccc(NS(=O)(=O)c4ccc(F)cc4)cc3C(=O)N2C)O1	none (no result: RAD52 inh, MLL AF4-AF9 inh)
O=[N+]([O-])/C(=C\Nc1ccccc1)S(=O)(=O)c1ccccc1	INS-1E GSIS act 52 (no result: RAD52 inh, rRNA inh HTS, E-selectin induc, MLL AF4-AF9 inh)
Cn1cnc([N+](=O)[O-])c1S(=O)(=O)Oc1ccccc1	INS-1E GSIS act 53.8
Cc1cc(C)c2sc(NNC(=O)C3COc4ccccc4O3)nc2c1 (stereo unspecified)	E-selectin induc 83.3 (no result: INS-1E GSIS act)
COc1ccc(NC(=O)N(C)C[C@@H]2Oc3ccc(N(C)C)cc3CC(=O)N([C@H](C)CO)C[C@@H]2C)cc1	none
Cn1c(SCCOc2ccccc2F)nc2ccccc2c1=O	rRNA inh HTS -28.1 (no result: RAD54 branch)
C[C@@H]1CN([C@H](C)CO)C(=O)Cc2cc(NC(=O)NC3CCCCC3)ccc2O[C@H]1CN(C)C(=O)Nc1ccc2c(c1)OCO2	none
C[C@H](CO)N1C[C@H](C)[C@@H](CN(C)S(=O)(=O)c2ccccc2)Oc2ccc(NC(=O)CCCCCC(=O)Nc3ccccc3N)cc2CC1=O	none
CN[C@H]1C[C@@H](c2ccccc2)N(C(C)=O)C[C@H]1CO	INS-1E GSIS act 42
COc1ccc(CNC(=O)Cn2ccc(N)nc2=O)cc1	E-selectin induc 38.8 (no result: MLL AF4-AF9 inh)
COc1cc2c(cc1OC)/C(=C/C(=O)c1cccc([N+](=O)[O-])c1)NCC2	none (no result: E-selectin induc)
CCOC(=O)c1cnc2c(cnn2C)c1NCc1ccc(OC)cc1	rRNA inh HTS -19.0
C[C@H](CO)N1C[C@H](C)[C@@H](CN(C)C(=O)Nc2ccc(F)cc2)Oc2ccc(NS(=O)(=O)c3cn(C)cn3)cc2C1=O	none (no result: RAD52 inh, MLL AF4-AF9 inh, RAD54 branch)
Cc1noc(C)c1S(=O)(=O)N(C)C[C@H]1OCCCC[C@@H](C)Oc2ccc(NS(C)(=O)=O)cc2C(=O)N([C@@H](C)CO)C[C@H]1C	none
O=C(N[C@@H]1CC[C@H](CCNS(=O)(=O)c2ccccc2)O[C@H]1CO)c1cccc(F)c1	none
O=C(C[C@@H]1CC[C@@H]2[C@H](COC[C@H](O)CN2CC2CC2)O1)NCc1ccc(Cl)cc1	none
COc1ccccc1N1CCN(Cc2cc(Br)c(O)c3ncccc23)CC1	MLL AF4-AF9 inh 27 (no result: INS-1E GSIS act)
N#CC1=C(N)OC2=C(CCc3ccccc32)C1c1ccccc1Cl (stereo unspecified)	rRNA inh HTS -21.9 (no result: E-selectin induc)
O=C1c2ccccc2NC(c2ccc(-c3cccc([N+](=O)[O-])c3)o2)N1O (stereo unspecified)	rRNA inh HTS -20.8 (no result: RAD54 branch)
COc1ccc(S(=O)(=O)Nc2ccc3c(c2)C(=O)N([C@@H](C)CO)C[C@@H](C)[C@@H](CN(C)Cc2ccc(Cl)c(Cl)c2)O3)cc1	E-selectin induc 42
CCOC(=O)Nc1ccc(C(=O)/C=C/c2ccccc2)cc1	rRNA inh HTS -25.5 (no result: E-selectin induc)
O=C(Nc1ccccc1)C1=C[C@@H](c2ccc3c(c2)Cc2ccccc2-3)C[C@@H](OCCCCO)O1	RAD52 inh 52 (no result: rRNA inh HTS, E-selectin induc, INS-1E GSIS act)
COc1ccc2c3c(n(C)c2c1)[C@@H](CO)NCC31CCN(S(=O)(=O)c2cccc(F)c2)CC1	none (no result: RAD52 inh, E-selectin induc, MLL AF4-AF9 inh, RAD54 branch)
Cn1c(=O)oc2cc(S(=O)(=O)N3CCN(c4ccc(F)cc4)CC3)ccc21	none (no result: RAD52 inh, rRNA inh HTS, E-selectin induc, INS-1E GSIS act, MLL AF4-AF9 inh)
C[C@@H]1CN([C@@H](C)CO)S(=O)(=O)c2ccc(C#Cc3ccccc3)cc2O[C@@H]1CN(C)CC1CC1	E-selectin induc 130.6
Cc1ccc(C(C)C)c(OCCCNCc2cccnc2)c1	none (no result: E-selectin induc, RAD54 branch)
CCN(C(=O)COC(=O)/C=C/c1ccco1)C1CCCCC1	E-selectin induc 110.6
CNC(=O)C[C@@H]1CC[C@H]2[C@H](COc3ccc(NC(=O)Nc4ccccc4OC)cc3C(=O)N2C)O1	none
Cc1nc(N2CCCCC2)c(C#N)c(C)c1[N+](=O)[O-]	rRNA inh HTS -33.2 (no result: RAD54 branch)
C[C@@H]1CN([C@@H](C)CO)C(=O)c2cc(NC(=O)CCCN(C)C)ccc2O[C@@H]1CN(C)C(=O)Nc1ccc2c(c1)OCO2	none (no result: RAD54 branch)
COc1ccc(/C=C/CN2CCCC(CO)(Cc3cccc(Cl)c3)C2)cc1 (stereo unspecified)	rRNA inh HTS -47
NNc1nc(-c2ccccc2)c2cc(Br)ccc2n1	INS-1E GSIS act 48.8
COc1cccc(-c2cn(CC[C@H]3CC[C@H](NC(C)=O)[C@H](CO)O3)nn2)c1	none
C[C@H]1CN([C@@H](C)CO)C(=O)c2ccccc2-c2ccccc2CO[C@H]1CN(C)Cc1ccc(C(F)(F)F)cc1	none (no result: RAD54 branch)
C[C@H]1CN([C@@H](C)CO)C(=O)c2cc(NS(=O)(=O)c3cn(C)cn3)ccc2O[C@@H]1CN(C)Cc1ccncc1	E-selectin induc 48.7
